According to ChEMBL document CHEMBL2203235, “Optimization of a natural product-based class of γ-secretase modulators” (J Med Chem, 2012):

Tests used:
Mus musculus [1] = assay: Antialzheimer activity in CD1 mouse assessed as reduction in amyloid beta 38 level at 10 mg/kg, po QD for 5 days at 8 hrs post-last dose relative to vehicle-treated control; design: scale not given: the % may be the effect or the level left
Mus musculus [2] = assay: Antialzheimer activity in CD1 mouse assessed as reduction in amyloid beta 42 level at 10 mg/kg, po QD for 5 days at 8 hrs post-last dose relative to vehicle-treated control; design: scale not given: the % may be the effect or the level left
Mus musculus [3] = assay: Antialzheimer activity in CD1 mouse assessed as reduction in amyloid beta 38 level at 100 mg/kg, po at 6 hrs relative to vehicle-treated control; assay type: functional; design: scale not given: the % may be the effect or the level left
Method in brief: (§1)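 CD-1 mice received a single IP or PO dose (n = 12 per group) and were sampled at 6 h. Plasma and brain drug concentrations were measured in μM. Aβ42, Aβ40 and Aβ38 in brain homogenate are expressed as percent lowering versus vehicle. Statistical significance was assessed against vehicle.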

Mus musculus [4] = assay: Antialzheimer activity in CD1 mouse assessed as reduction in amyloid beta 40 level at 50 mg/kg, po QD for 5 days at 8 hrs post-last dose relative to vehicle-treated control; design: scale not given: the % may be the effect or the level left
Mus musculus [5] = assay: Antialzheimer activity in CD1 mouse assessed as reduction in amyloid beta 38 level at 30 mg/kg, po at 6 hrs relative to vehicle-treated control; assay type: functional; design: scale not given: the % may be the effect or the level left
Method in brief: as §1

[6] = Modulation of gamma secretase in CHO-2B7 cells assessed as reduction in amyloid beta 38 level after 5 hrs by MSD ELISA; assay type: cell-based; conditions: Cricetulus griseus, CHO-2B7, 5 h
SUP-T1 = assay: Inhibition of notch-mediated NICD release in human SUP-T1 cells at 4 uM after 18 hrs by immunoblotting assay; assay type: cell-based
CHO [7] = assay: Modulation of gamma secretase in CHO cells expressing human APP assessed as reduction amyloid beta (1 to 38) level at 2 uM after 6 hrs by LC/MS/MS analysis relative to control; assay type: cell-based; design: scale not given: the % may be the effect or the level left; conditions: Cricetulus griseus
Method in brief: (§2)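 Cells were treated at 3 μM or 2 μM. Secreted Aβ peptides (Aβ37, 38, 39, 40, 42) were quantified by immunoprecipitation followed by LC/MS/MS. Changes are expressed relative to vehicle-treated cells.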

Mus musculus [8] = assay: Antialzheimer activity in CD1 mouse assessed as reduction in amyloid beta 42 level at 30 mg/kg, po at 6 hrs relative to vehicle-treated control; assay type: functional; design: scale not given: the % may be the effect or the level left
Method in brief: as §1

CHO [9] = assay: Modulation of gamma secretase in CHO cells expressing human APP assessed as increase in amyloid beta (1 to 39) level at 2 uM after 6 hrs by LC/MS/MS analysis relative to control; assay type: cell-based; conditions: Cricetulus griseus
Method in brief: as §2

CHO [10] = assay: Modulation of gamma secretase in CHO cells expressing human APP assessed as reduction in amyloid beta (1 to 42) level at 2 uM after 6 hrs by LC/MS/MS analysis relative to control; assay type: cell-based; design: scale not given: the % may be the effect or the level left; conditions: Cricetulus griseus
Method in brief: as §2

[11] = Inhibition of gamma secretase in CHO-2B7 cells assessed as reduction in total amyloid beta level after 5 hrs by MSD ELISA; assay type: cell-based; conditions: Cricetulus griseus, CHO-2B7, 5 h
Mus musculus [12] = assay: Antialzheimer activity in CD1 mouse assessed as reduction in amyloid beta 38 level at 50 mg/kg, po QD for 5 days at 8 hrs post-last dose relative to vehicle-treated control; design: scale not given: the % may be the effect or the level left
[13] = Modulation of gamma secretase in CHO-2B7 cells assessed as reduction in amyloid beta 42 level after 5 hrs by MSD ELISA; assay type: cell-based; conditions: Cricetulus griseus, CHO-2B7, 5 h
Mus musculus [14] = assay: Antialzheimer activity in CD1 mouse assessed as reduction in amyloid beta 42 level at 100 mg/kg, po at 6 hrs relative to vehicle-treated control; assay type: functional; design: scale not given: the % may be the effect or the level left
Method in brief: as §1

[15] = Modulation of gamma secretase in CHO-2B7 cells assessed as reduction in amyloid beta 40 level after 5 hrs by MSD ELISA; assay type: cell-based; conditions: Cricetulus griseus, CHO-2B7, 5 h
CHO [16] = assay: Modulation of gamma secretase in CHO cells expressing human APP assessed as increase in amyloid beta (1 to 37) level at 2 uM after 6 hrs by LC/MS/MS analysis relative to control; assay type: cell-based; conditions: Cricetulus griseus
Method in brief: as §2

Mus musculus [17] = assay: Antialzheimer activity in CD1 mouse assessed as reduction in amyloid beta 40 level at 30 mg/kg, po at 6 hrs relative to vehicle-treated control; assay type: functional; design: scale not given: the % may be the effect or the level left
Method in brief: as §1

CHO [18] = assay: Modulation of gamma secretase in CHO cells expressing human APP assessed as amyloid beta (1 to 40) level at 2 uM after 6 hrs by LC/MS/MS analysis (reference value: 10.2 ng); assay type: cell-based; conditions: Cricetulus griseus
Method in brief: as §2

Mus musculus [19] = assay: Antialzheimer activity in CD1 mouse assessed as reduction in amyloid beta 40 level at 10 mg/kg, po QD for 5 days at 8 hrs post-last dose relative to vehicle-treated control; design: scale not given: the % may be the effect or the level left
Mus musculus [20] = assay: Antialzheimer activity in CD1 mouse assessed as reduction in amyloid beta 40 level at 100 mg/kg, po at 6 hrs relative to vehicle-treated control; assay type: functional; design: scale not given: the % may be the effect or the level left
Method in brief: as §1

Mus musculus [21] = assay: Antialzheimer activity in CD1 mouse assessed as reduction in amyloid beta 42 level at 30 mg/kg, ip at 6 hrs relative to vehicle-treated control; assay type: functional; design: scale not given: the % may be the effect or the level left; conditions: route intraperitoneal
Method in brief: as §1

[22] = Drug uptake in CD1 mouse brain at 1 mg/kg, iv at 6 hrs
[23] = Plasma concentration in CD1 mouse at 100 mg/kg, ip at 6 hrs; assay type: ADME, organism-based; design: dose 100 mg/kg, route intraperitoneal
Method in brief: as §1

[24] = Drug uptake in CD1 mouse brain at 100 mg/kg, ip at 6 hrs; assay type: ADME, organism-based; design: dose 100 mg/kg, route intraperitoneal; conditions: read-out: Drug uptake
Method in brief: as §1

Mus musculus [25] = assay: Antialzheimer activity in CD1 mouse assessed as reduction in amyloid beta 42 level at 100 mg/kg, ip at 6 hrs relative to vehicle-treated control; assay type: functional; design: scale not given: the % may be the effect or the level left; conditions: route intraperitoneal
Method in brief: as §1

[26] = Ratio of drug uptake in brain to plasma in CD1 mouse at 30 mg/kg, po at 6 hrs; conditions: brain and plasma
[27] = Volume of distribution in CD1 mouse at 1 mg/kg, iv; conditions: in vivo
[28] = Drug uptake in CD1 mouse brain at 30 mg/kg, ip at 6 hrs; assay type: ADME, organism-based; design: dose 30 mg/kg, route intraperitoneal; conditions: read-out: Drug uptake
Method in brief: as §1

Mus musculus [29] = assay: Antialzheimer activity in CD1 mouse assessed as reduction in amyloid beta 38 level at 100 mg/kg, ip at 6 hrs relative to vehicle-treated control; assay type: functional; design: scale not given: the % may be the effect or the level left; conditions: route intraperitoneal
Method in brief: as §1

Mus musculus [30] = assay: Antialzheimer activity in CD1 mouse assessed as reduction in amyloid beta 40 level at 100 mg/kg, ip at 6 hrs relative to vehicle-treated control; assay type: functional; design: scale not given: the % may be the effect or the level left; conditions: route intraperitoneal
Method in brief: as §1

CHO [31] = assay: Modulation of gamma secretase in CHO cells expressing human APP assessed as increase in amyloid beta (1 to 39) level at 3 uM after 6 hrs by LC/MS/MS analysis relative to control; assay type: cell-based; conditions: Cricetulus griseus
Method in brief: as §2

[32] = Ratio of drug uptake in brain to plasma in CD1 mouse at 1 mg/kg, iv at 6 hrs; conditions: brain and plasma
Liver microsomes = assay: Metabolic stability in human liver microsomes at 1 uM after 60 mins by LC/MS/MS analysis; conditions: 1 h
in vivo [33] = conditions: CD1, mouse, po, 30 mg/kg
CHO [34] = assay: Modulation of gamma secretase in CHO cells expressing human APP assessed as amyloid beta (1 to 40) level at 3 uM after 6 hrs by LC/MS/MS analysis (reference value: 10.2 ng); assay type: cell-based; conditions: Cricetulus griseus
Method in brief: as §2

[35] = Plasma concentration in CD1 mouse at 30 mg/kg, ip at 6 hrs; assay type: ADME, organism-based; design: dose 30 mg/kg, route intraperitoneal
Method in brief: as §1

Mus musculus [36] = assay: Antialzheimer activity in CD1 mouse assessed as reduction in amyloid beta 40 level at 30 mg/kg, ip at 6 hrs relative to vehicle-treated control; assay type: functional; design: scale not given: the % may be the effect or the level left; conditions: route intraperitoneal
Method in brief: as §1

[37] = Plasma concentration in CD1 mouse at 1 mg/kg, iv at 6 hrs
CHO [38] = assay: Modulation of gamma secretase in CHO cells expressing human APP assessed as reduction amyloid beta (1 to 38) level at 3 uM after 6 hrs by LC/MS/MS analysis relative to control; assay type: cell-based; design: scale not given: the % may be the effect or the level left; conditions: Cricetulus griseus
Method in brief: as §2

in vivo [39] = conditions: CD1, mouse, po, 30 mg/kg; remark: listed apart in the source
[40] = Clearance in CD1 mouse at 1 mg/kg, iv; conditions: in vivo
CHO [41] = assay: Modulation of gamma secretase in CHO cells expressing human APP assessed as increase in amyloid beta (1 to 37) level at 3 uM after 6 hrs by LC/MS/MS analysis relative to control; assay type: cell-based; conditions: Cricetulus griseus
Method in brief: as §2

Mus musculus [42] = assay: Antialzheimer activity in CD1 mouse assessed as reduction in amyloid beta 38 level at 30 mg/kg, ip at 6 hrs relative to vehicle-treated control; assay type: functional; design: scale not given: the % may be the effect or the level left; conditions: route intraperitoneal
Method in brief: as §1

CHO [43] = assay: Modulation of gamma secretase in CHO cells expressing human APP assessed as amyloid beta (1 to 42) level at 3 uM after 6 hrs by LC/MS/MS analysis (reference value: 0.6 ng); assay type: cell-based; conditions: Cricetulus griseus
Method in brief: as §2

[44] = Half life in CD1 mouse at 1 mg/kg, iv; conditions: in vivo

Compound `CCO[C@@H]([C@H]1C[C@@H](C)[C@H]2[C@H](O1)[C@H](O)[C@@]1(C)[C@@H]3CC[C@H]4C(C)(C)[C@@H](O[C@H]5CN(C6CN(C)C6)CCO5)CC[C@@]45C[C@@]35CC[C@]21C)C(C)(C)O` has an Activity (Mus musculus [1]) of 13%, an Activity (Mus musculus [2]) of 9% and an Activity (Mus musculus [3]) of 31%. It also gave an Activity (Mus musculus [4]) of 10%, an Activity (Mus musculus [5]) of 16% and an IC50 [6] of 160 nM. For the same compound, the inhibition (SUP-T1) was 0%, the Activity (CHO [7]) was 33% and the Activity (Mus musculus [8]) was 16%. For the same compound, the Activity (CHO [9]) was 530%, the Activity (CHO [10]) was 83% and the IC50 [11] was 14000 nM. It also gave an Activity (Mus musculus [12]) of 38%, an IC50 [13] of 100 nM and an Activity (Mus musculus [14]) of 26%. For the same compound, the IC50 [15] was 2100 nM, the Activity (CHO [16]) was 380% and the Activity (Mus musculus [17]) was 9%. The Activity (CHO [18]) was 11.4 ng, the Activity (Mus musculus [19]) was 7% and the Activity (Mus musculus [20]) was 15%.
`CCO[C@@H]([C@H]1C[C@@H](C)[C@H]2[C@H](O1)[C@H](O)[C@@]1(C)[C@@H]3CC[C@H]4C(C)(C)[C@@H](O[C@H]5CN(CCOC)CCO5)CC[C@@]45C[C@@]35CC[C@]21C)C(C)(C)O` showed an Activity (Mus musculus [21]) of 7%, a concentration at 6 h [22] of 9 nM and a concentration at 6 h [23] of 12000 nM. It also gave a concentration at 6 h [24] of 23000 nM, an Activity (Mus musculus [25]) of 46% and a Kp at 6 h [26] of 0.4. For the same compound, the Vd [27] was 0.42 L/kg, the concentration at 6 h [28] was 1600 nM and the Activity (Mus musculus [29]) was 31%. It also gave an IC50 [6] of 380 nM, an Activity (Mus musculus [30]) of 30% and an Activity (CHO [31]) of 310%. The inhibition (SUP-T1) was 0%, the Kp at 6 h [32] was 0.26 and the Stability (Liver microsomes) was “Stable”. For the same compound, the Cmax (in vivo [33]) was 3600 nM, the Activity (CHO [34]) was 6.2 ng and the IC50 [11] was 12000 nM. It also gave a concentration at 6 h [35] of 2200 nM, an IC50 [13] of 270 nM and an Activity (Mus musculus [36]) of 8%. It also gave a concentration at 6 h [37] of 35 nM, an Activity (CHO [38]) of 58% and a bioavailability (in vivo [39]) of 19%. For the same compound, the clearance [40] was 4.83 mL/min/kg, the IC50 [15] was 9900 nM and the Activity (CHO [41]) was 50%. The Activity (Mus musculus [42]) was 4%, the Activity (CHO [43]) was “Below limit of detection” and the half-life [44] was 2.5 h.
